Measured values as given in ChEMBL document CHEMBL4118021, “Studies of TAK1-centered polypharmacology with novel covalent TAK1 inhibitors” (Bioorg Med Chem, 2017).
Activity calls are given as the source filed them. The rule behind the calls is not given here.

Columns and labels:
[1] = target: Activin receptor type-1 (Homo sapiens) (UniProt Q04771); experiment: Inhibition of human ACVR1 (188 to 509 residues) expressed in bacterial expression system assessed as enzyme activity at 10 uM by KINOMEScan assay relative to control; parameters: scale not given: the % may be the effect or the level left
Procedure, shortened: (§1)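 In vitro ATP-site competition binding assay (KinomeScan) across a panel of 456 kinases. Compound was tested at 1 and 10 μM. The read-out is the binding inhibition score relative to control.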

[2] = target: BMP-2-inducible protein kinase (Homo sapiens) (UniProt Q9NSY1); experiment: Inhibition of human BIKE (34 to 329 residues) expressed in bacterial expression system assessed as enzyme activity at 10 uM by KINOMEScan assay relative to control; parameters: scale not given: the % may be the effect or the level left; procedure, shortened: as §1
[3] = target: Delta-1-pyrroline-5-carboxylate synthase (Homo sapiens) (UniProt P54886); experiment: Binding affinity to ALDH18A1 in human NCI-H23 cells at 1 uM by mass spectrometry based pull down assay; type: cell-based
Procedure, shortened: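 NCI-H23 or NCI-H358 cells were grown and lysed. Lysates were incubated overnight at 4 °C with 1 μM biotinylated covalent probe or DMSO, then pulled down on streptavidin beads. Proteins were run on polyacrylamide gels and stained with Coomassie. Bands were excised, digested and identified by mass spectrometry.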

[4] = target: DNA mismatch repair protein Msh2 (Homo sapiens) (UniProt P43246); experiment: Binding affinity to MSH2 in human NCI-H358 cells at 1 uM by mass spectrometry based pull down assay; type: cell-based
[5] = target: Isoleucine--tRNA ligase, cytoplasmic (Homo sapiens) (UniProt P41252); experiment: Binding affinity to IARS in human NCI-H358 cells at 1 uM by mass spectrometry based pull down assay; type: cell-based
[6] = target: Tropomyosin alpha-3 chain (Homo sapiens) (UniProt P06753); experiment: Binding affinity to TPM3 in human NCI-H23 cells at 1 uM by mass spectrometry based pull down assay; type: cell-based
[7] = target: T1, Dual specificity mitogen-activated protein kinase kinase 7 (Homo sapiens) (UniProt O14733); experiment: Binding affinity to MAP2K7 in human NCI-H23 cells at 1 uM by mass spectrometry based pull down assay; type: cell-based
T1 sequence (whole entry): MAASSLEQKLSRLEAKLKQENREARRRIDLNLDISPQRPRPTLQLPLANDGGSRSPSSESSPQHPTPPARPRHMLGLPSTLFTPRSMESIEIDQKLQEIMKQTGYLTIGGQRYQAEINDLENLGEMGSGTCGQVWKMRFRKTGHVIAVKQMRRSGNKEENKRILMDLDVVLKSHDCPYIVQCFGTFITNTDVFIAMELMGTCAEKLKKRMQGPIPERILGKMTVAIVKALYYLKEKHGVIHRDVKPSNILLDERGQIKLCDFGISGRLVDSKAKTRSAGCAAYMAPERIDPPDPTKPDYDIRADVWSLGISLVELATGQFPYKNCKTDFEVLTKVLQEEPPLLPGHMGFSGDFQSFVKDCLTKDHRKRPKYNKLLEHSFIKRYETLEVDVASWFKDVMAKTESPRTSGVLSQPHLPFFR

[8] = target: Coatomer subunit beta (Homo sapiens) (UniProt P53618); experiment: Binding affinity to COPB1 in human NCI-H358 cells at 1 uM by mass spectrometry based pull down assay; type: cell-based
[9] = tested on: NCI-H23; experiment: Binding affinity to NDUFS3 in human NCI-H23 cells at 1 uM by mass spectrometry based pull down assay; type: cell-based
[10] = target: T1, Dual specificity mitogen-activated protein kinase kinase 7 (Homo sapiens); experiment: Binding affinity to MAP2K7 in human NCI-H358 cells at 1 uM by mass spectrometry based pull down assay; type: cell-based
[11] = target: Bifunctional 3'-phosphoadenosine 5'-phosphosulfate synthase 2 (Homo sapiens) (UniProt O95340); experiment: Binding affinity to PAPSS2 in human NCI-H23 cells at 1 uM by mass spectrometry based pull down assay; type: cell-based
[12] = target: 80S Ribosome (Homo sapiens) (UniProt P08865+P42677+P62753+P15880+P23396+P61247+P62701+P22090+P46782+P62081+P62241+P46781+P46783+P62280+P25398+P62277+P62263+P62841+P62244+P62249+P08708+P62269+P39019+P60866+P63220+P62266+P62847+P62851+P62854+P62979+P62857+P62273+P62861+P39023+P36578+P46777+Q02878+P18124+P62424+P62917+P32969+P27635+P62906+P62913+P30050+P26373+P40429+P50914+P61313+P18621+Q07020+Q02543+P84098+P46778+P35268+P62829+P62750+P83731+P61254+P61353+P46776+P46779+P47914+P62888+P62899+P62910+P49207+P42766+P18077+Q9Y3U8+P83881+P61927+P61513+P63173+P62891+P62945+P05388+P05386); experiment: Binding affinity to RPS24 in human NCI-H358 cells at 1 uM by mass spectrometry based pull down assay; type: cell-based
[13] = target: ADP-ribosylation factor-like protein 8B (Homo sapiens) (UniProt Q9NVJ2); experiment: Binding affinity to ARL8B in human NCI-H358 cells at 1 uM by mass spectrometry based pull down assay; type: cell-based
[14] = target: Mitogen-activated protein kinase 1 (Homo sapiens) (UniProt P28482); experiment: Binding affinity to MAPK1 in human NCI-H358 cells at 1 uM by mass spectrometry based pull down assay; type: cell-based
Sequence of Mitogen-activated protein kinase 1 (Homo sapiens) (P28482 whole entry): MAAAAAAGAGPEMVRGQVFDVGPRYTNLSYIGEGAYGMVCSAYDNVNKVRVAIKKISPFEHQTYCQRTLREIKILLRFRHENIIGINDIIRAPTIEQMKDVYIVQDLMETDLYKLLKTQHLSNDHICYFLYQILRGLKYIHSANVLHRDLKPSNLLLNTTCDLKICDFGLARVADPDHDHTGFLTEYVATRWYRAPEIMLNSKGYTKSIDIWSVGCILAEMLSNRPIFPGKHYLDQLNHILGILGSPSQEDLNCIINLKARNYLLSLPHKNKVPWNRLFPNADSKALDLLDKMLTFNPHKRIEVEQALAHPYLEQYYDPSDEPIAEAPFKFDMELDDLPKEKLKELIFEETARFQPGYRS

Sequence of Bifunctional 3'-phosphoadenosine 5'-phosphosulfate synthase 2 (Homo sapiens) (O95340 whole entry): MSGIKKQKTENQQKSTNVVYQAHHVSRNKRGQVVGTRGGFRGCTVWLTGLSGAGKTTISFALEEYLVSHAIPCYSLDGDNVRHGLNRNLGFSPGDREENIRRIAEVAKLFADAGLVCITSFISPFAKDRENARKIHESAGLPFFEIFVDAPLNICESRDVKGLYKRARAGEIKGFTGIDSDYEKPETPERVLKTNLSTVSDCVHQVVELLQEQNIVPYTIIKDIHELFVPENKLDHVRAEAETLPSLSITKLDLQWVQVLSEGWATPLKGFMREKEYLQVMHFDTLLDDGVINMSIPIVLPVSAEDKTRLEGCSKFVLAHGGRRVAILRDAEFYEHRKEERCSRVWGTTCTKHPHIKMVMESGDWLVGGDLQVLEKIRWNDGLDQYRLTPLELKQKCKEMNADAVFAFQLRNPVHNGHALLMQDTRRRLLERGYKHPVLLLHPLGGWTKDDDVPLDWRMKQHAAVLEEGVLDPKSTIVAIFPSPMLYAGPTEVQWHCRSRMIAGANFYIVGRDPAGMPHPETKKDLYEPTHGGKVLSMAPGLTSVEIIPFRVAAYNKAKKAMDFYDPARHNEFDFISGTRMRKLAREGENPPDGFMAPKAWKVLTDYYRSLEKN
Sequence of ADP-ribosylation factor-like protein 8B (Homo sapiens) (Q9NVJ2 whole entry): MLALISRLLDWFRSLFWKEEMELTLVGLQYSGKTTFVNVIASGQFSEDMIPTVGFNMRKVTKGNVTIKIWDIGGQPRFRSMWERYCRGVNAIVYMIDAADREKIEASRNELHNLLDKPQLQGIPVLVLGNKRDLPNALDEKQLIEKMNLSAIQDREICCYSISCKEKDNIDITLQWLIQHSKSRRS
Sequence of Delta-1-pyrroline-5-carboxylate synthase (Homo sapiens) (P54886 whole entry): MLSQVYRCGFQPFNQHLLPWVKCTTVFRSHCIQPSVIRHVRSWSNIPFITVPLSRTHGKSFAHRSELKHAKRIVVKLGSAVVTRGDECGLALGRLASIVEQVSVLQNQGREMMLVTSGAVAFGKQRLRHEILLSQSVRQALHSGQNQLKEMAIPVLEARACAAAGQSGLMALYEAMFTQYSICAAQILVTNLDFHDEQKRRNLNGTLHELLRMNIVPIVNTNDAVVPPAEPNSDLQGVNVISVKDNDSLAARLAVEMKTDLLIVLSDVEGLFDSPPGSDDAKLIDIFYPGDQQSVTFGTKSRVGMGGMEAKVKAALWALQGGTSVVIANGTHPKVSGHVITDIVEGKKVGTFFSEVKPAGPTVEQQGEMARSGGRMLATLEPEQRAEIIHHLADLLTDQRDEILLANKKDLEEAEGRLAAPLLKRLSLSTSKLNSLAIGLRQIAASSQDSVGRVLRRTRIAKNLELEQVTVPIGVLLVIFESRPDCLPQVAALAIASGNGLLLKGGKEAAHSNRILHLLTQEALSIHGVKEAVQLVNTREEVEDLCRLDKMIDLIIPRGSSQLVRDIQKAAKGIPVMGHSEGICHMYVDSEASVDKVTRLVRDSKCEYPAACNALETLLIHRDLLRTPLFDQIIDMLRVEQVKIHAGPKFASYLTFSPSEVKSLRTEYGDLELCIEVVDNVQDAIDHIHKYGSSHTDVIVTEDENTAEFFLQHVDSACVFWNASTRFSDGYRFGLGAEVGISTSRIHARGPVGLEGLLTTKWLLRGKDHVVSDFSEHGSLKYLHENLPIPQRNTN
Sequence of BMP-2-inducible protein kinase (Homo sapiens) (Q9NSY1 whole entry, looked up, the tested form may be a part): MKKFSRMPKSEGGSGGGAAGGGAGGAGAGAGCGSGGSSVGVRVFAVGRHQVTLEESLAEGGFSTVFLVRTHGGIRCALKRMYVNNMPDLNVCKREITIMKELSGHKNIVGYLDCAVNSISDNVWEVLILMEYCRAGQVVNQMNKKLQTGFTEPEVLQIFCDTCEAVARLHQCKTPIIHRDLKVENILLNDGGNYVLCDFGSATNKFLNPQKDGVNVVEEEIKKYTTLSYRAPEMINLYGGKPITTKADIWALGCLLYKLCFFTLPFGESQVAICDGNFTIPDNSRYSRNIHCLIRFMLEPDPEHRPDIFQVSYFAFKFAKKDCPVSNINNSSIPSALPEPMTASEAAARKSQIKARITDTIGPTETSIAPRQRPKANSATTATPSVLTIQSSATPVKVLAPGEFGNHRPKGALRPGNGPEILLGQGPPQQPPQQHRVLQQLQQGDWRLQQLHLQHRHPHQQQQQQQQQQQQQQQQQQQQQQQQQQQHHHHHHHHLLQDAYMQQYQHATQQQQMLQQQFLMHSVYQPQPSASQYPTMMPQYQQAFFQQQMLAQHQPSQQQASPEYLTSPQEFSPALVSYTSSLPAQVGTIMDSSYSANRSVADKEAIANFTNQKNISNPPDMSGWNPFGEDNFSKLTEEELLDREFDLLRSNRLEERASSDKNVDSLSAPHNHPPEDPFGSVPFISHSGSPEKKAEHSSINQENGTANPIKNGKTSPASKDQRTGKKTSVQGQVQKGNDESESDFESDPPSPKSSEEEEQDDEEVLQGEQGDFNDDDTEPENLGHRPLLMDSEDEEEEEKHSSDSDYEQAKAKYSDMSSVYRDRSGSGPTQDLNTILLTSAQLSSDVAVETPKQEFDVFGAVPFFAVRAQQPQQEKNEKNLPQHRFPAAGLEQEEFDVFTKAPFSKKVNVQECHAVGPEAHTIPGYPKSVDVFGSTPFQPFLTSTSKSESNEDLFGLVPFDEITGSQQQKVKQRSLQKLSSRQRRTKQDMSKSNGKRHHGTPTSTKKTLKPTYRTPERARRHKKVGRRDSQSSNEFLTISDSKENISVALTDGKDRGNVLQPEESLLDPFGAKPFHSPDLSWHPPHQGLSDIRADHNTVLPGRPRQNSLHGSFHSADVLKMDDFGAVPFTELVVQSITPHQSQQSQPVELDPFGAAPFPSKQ
Sequence of Tropomyosin alpha-3 chain (Homo sapiens) (P06753 whole entry): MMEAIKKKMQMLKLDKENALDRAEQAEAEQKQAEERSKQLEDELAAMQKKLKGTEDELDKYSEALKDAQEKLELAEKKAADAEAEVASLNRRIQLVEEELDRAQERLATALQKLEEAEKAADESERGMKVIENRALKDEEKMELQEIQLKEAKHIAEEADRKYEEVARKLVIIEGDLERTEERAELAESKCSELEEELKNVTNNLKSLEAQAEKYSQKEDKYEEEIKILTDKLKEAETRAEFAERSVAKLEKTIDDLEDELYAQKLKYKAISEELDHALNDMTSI
Sequence of DNA mismatch repair protein Msh2 (Homo sapiens) (P43246 whole entry): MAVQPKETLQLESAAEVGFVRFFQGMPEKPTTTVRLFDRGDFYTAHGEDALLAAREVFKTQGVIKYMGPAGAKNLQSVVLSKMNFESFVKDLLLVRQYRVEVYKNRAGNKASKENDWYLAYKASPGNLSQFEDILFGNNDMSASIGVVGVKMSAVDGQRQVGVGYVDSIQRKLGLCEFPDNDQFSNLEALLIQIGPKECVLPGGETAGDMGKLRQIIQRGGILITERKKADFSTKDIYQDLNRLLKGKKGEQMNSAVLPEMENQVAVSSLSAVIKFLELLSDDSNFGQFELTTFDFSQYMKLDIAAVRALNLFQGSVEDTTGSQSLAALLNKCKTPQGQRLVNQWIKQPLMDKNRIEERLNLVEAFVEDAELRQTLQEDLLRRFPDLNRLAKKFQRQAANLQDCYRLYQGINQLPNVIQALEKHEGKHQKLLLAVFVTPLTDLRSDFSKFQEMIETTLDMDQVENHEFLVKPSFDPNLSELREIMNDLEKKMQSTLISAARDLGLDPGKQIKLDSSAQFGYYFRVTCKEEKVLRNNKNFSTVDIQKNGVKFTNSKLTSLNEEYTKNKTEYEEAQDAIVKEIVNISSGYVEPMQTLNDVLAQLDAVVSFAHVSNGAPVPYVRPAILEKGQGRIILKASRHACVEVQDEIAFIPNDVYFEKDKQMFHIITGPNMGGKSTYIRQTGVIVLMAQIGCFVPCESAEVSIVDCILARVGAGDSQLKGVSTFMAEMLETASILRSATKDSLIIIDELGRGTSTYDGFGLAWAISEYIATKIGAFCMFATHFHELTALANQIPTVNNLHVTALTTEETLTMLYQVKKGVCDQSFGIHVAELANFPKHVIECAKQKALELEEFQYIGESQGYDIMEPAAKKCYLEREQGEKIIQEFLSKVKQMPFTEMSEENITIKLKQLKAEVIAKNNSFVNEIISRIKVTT
Sequence of Activin receptor type-1 (Homo sapiens) (Q04771 whole entry, the tested form may be a part): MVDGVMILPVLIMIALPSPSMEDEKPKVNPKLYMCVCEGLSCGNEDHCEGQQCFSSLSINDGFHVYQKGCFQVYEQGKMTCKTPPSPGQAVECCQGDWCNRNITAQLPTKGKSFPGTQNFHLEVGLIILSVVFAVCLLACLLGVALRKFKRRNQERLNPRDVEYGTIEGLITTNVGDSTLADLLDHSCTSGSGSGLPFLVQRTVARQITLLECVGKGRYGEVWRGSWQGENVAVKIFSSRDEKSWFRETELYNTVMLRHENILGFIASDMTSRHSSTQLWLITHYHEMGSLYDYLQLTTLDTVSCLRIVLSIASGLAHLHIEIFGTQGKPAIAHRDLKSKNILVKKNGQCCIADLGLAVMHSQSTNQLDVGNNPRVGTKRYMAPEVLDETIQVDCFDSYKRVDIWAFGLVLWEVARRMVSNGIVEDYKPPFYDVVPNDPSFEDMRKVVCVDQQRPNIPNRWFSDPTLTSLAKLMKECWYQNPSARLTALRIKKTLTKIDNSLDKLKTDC

Activity [3] | Activity [4] | Activity [5] | Activity [6] | Activity [7] | Activity [8] | Activity [10] | Activity [11] | Activity [12] | Activity [13] | Activity [14] | SMILES | Activity [1] | Activity [2] | Activity [9]
 |  |  |  |  |  |  |  |  |  |  | COc1cc(O)c2c(c1)/C=C/C[C@H](O)[C@H](O)C(=O)/C=C\C[C@H](C)OC2=O | 1.9% | 3.8% | 
Active | Active | Active | Active | Active | Active | Active | Active | Active | Active | Active | C=CC(=O)Nc1ccccc1Nc1nc(Nc2ccc(N3CCN(CCOCCOCCOCCNC(=O)CCCC[C@@H]4SC[C@@H]5NC(=O)N[C@@H]54)CC3)cc2)ncc1Cl |  |  | Active
